EBNA-1 inhibitor – blocks EBNA-1 binding to DNA; actives 0.34% (n = 300,000); inhibition, % at 14.8 µM; EBNA-1 DNA binding, fluorescence polarization; in the data active = inhibition above about 28%
UBC13 polyUb – human UBC13 polyubiquitination inhibition. P61088. UBC13 polyubiquitin chain formation, TR-FRET. inhibition, % at 20 µM. actives 0.47% (n = 330,000). AID 485273; in the data active = inhibition above about 45%, passing the limit was not always enough
M18AAP inhibitor – blocks P. falciparum M18 aspartyl aminopeptidase; AID 1822; recombinant PfM18AAP, H-Glu-NHMec fluorogenic cleavage; inhibition, % at 7.35 µM; actives 1.2% (n = 290,000);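 active = inhibition above the campaign mean inhibition over all tested compounds plus 3 SD, cut at about 28% in these data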
Apaf-1 inh – inhibitors of human Apaf-1 apoptosome; AID 489030; reconstituted apoptosome caspase-3 activity, DEVD-Rh110 fluorescence; inhibition, % at 20 µM; actives 0.71% (n = 330,000); active = inhibition of at least 40% at 20 µM
Target sequence (O14727 whole entry, looked up): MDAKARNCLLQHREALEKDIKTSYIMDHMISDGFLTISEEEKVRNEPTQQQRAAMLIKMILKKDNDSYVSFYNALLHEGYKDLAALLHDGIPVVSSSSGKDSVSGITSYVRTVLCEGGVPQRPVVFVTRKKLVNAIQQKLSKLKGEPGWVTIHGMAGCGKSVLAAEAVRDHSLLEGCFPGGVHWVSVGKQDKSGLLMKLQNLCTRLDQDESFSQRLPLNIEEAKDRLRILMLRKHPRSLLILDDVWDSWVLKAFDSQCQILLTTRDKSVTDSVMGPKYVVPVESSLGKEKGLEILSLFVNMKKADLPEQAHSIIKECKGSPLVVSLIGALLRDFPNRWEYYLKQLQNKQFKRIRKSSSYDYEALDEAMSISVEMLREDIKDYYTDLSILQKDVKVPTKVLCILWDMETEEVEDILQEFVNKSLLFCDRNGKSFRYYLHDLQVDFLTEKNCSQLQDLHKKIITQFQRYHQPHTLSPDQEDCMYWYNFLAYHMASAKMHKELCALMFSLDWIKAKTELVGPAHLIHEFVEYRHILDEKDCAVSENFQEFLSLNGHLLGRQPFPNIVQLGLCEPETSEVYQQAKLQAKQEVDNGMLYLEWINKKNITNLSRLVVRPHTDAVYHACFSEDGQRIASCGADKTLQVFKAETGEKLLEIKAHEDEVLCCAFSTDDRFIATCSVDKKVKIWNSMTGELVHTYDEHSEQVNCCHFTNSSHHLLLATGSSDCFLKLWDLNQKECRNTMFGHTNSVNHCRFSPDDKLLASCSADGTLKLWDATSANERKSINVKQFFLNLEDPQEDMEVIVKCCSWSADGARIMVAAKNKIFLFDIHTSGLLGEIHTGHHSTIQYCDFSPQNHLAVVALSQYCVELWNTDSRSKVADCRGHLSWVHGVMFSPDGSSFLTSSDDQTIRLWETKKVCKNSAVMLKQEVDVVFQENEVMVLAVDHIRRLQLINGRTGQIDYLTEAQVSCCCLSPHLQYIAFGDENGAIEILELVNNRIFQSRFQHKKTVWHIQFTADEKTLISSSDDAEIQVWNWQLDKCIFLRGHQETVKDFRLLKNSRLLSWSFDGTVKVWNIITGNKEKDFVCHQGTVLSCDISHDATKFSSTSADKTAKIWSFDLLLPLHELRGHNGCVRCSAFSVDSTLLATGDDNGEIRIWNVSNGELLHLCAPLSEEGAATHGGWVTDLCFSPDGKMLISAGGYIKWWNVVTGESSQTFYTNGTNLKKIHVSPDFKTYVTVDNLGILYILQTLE
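Assay system: Apoptosome proteins | Medium: pH 7.5 Hepes buffer with CHAPS, BSA, DTT | Also added: Cytochrome c and DEVD-Rh110 substrate | Times: 30 min plus 50 min, RT | Detection: Rhodamine 110 fluorescence at Ex 480/Em 540 nm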
PfGluPho inh – PfG6PD (Plasmodium falciparum) enzyme inhibition; PfGluPho enzyme, NADPH resazurin-diaphorase fluorescence; inhibition, % at 20 µM; actives 0.78% (n = 350,000); AID 504690;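 active = inhibition reaching at least a set limit at 20 µM in the primary screen, cut at about 59% in these data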
ZTA counter – blocks Epstein-Barr virus ZTA, an EBNA-1 counter-screen. AID 2234. actives 0.15% (n = 320,000). ZTA-DNA binding, fluorescence polarization. inhibition, % at 11 µM. P03206; in the data active = inhibition above about 33%
Of the large screens only hits and unclear results are named; the others gave an inactive call. This is a sample that favours compounds with a hit; in the whole collection about 2.9% have one here.

COc1ccccc1CNS(=O)(=O)c1ccc(-c2cc(C)no2)cc1	Apaf-1 inh 45
Oc1ccc(CCc2n[nH]c(=S)n2-c2ccc(F)cc2)cc1	M18AAP inhibitor 29
Cc1ccc(C)c(NC(=O)C2CCN(S(=O)(=O)c3ccc4c(c3)NC(=O)CO4)CC2)c1	none
COC(=O)c1ccccc1NC(=O)CN1CCCCCC1	none
CC1CCc2c(sc3nc(CSc4ncn[nH]4)[nH]c(=O)c23)C1 (stereo unspecified)	M18AAP inhibitor 56.0
O=S(=O)(c1ccc(NC(=S)NCCc2ccccc2)cc1)N1CCOCC1	none
O=C(C1=NNCC1c1ccccc1)C1CO1 (stereo unspecified)	none (no result: EBNA-1 inhibitor, UBC13 polyUb, Apaf-1 inh, ZTA counter)
COc1ccc(C)cc1NC(=O)n1ncc2cc(Cl)ccc21	none
CCN1c2ccccc2N(C)C1(C)c1ccccc1 (stereo unspecified)	PfGluPho inh 67 (no result: UBC13 polyUb, Apaf-1 inh)
Cc1onc(-c2c(F)cccc2Cl)c1C(=O)Nc1cccc(S(=O)(=O)NCc2ccco2)c1	none
Cc1ccccc1Nc1nc(-c2sc(NC(=O)c3ccccc3)nc2C)cs1	UBC13 polyUb 93 (no result: PfGluPho inh)
CCCCCCCCCCCCCCCC[n+]1cccc2ccccc21	UBC13 polyUb 102.1, Apaf-1 inh 91.1
O=C(NCCNC(=O)c1ccccn1)c1ccccc1	none
O=C1CC(NS(=O)(=O)c2ccc([N+](=O)[O-])cc2)CN1c1ccc(Cl)cc1 (stereo unspecified)	none (no result: M18AAP inhibitor)
C=CC(=O)Nc1ccc(Nc2nc(NC3CCC(N(C)C)CC3)nc3c2ncn3C(C)C)cc1 (stereo unspecified)	Apaf-1 inh 45.9 (no result: EBNA-1 inhibitor, M18AAP inhibitor, ZTA counter)
O=C(NCCCN1CCCC1)c1ccc2c(c1)N(Cc1ccccc1F)C(=O)c1ccccc1S2(=O)=O	none
COc1cc(/C=C/C(=O)c2ccc3c(c2)OCO3)cc(Cl)c1O	M18AAP inhibitor 31.6
COc1cc(C(c2c(C)[nH][nH]c2=O)c2c(C)[nH][nH]c2=O)cc(Cl)c1O	none
COc1ccc(CCC(=O)Nc2ccc3c(c2)OCO3)cc1	none
Nc1cc(C(F)(F)F)ccc1C(=O)O	none (no result: PfGluPho inh)
CN(C1=C(NC(=O)c2ccccc2)C(=O)c2ccccc2C1=O)C1CCS(=O)(=O)C1 (stereo unspecified)	Apaf-1 inh 88.2 (no result: PfGluPho inh)
c1ccc(C2CSc3ccccc3N2)cc1 (stereo unspecified)	M18AAP inhibitor 41
O=C(NNc1nc2ccccc2s1)Nc1ccccc1	M18AAP inhibitor 29.0
Oc1ccc(N=Cc2ccc(O)c(O)c2)cc1	M18AAP inhibitor 45.6, Apaf-1 inh 75.0, PfGluPho inh 67.3
CC(C)CNC(=S)NNC(=O)CC(C)O (stereo unspecified)	M18AAP inhibitor 35
Cc1ccc(C2CC(=O)N3CN(Cc4ccco4)CSC3=C2C#N)cc1 (stereo unspecified)	M18AAP inhibitor 31
CC1CCC/C(=C\Nc2ccc(O)cc2)C1=O (stereo unspecified)	none
O=C(CC1(O)C(=O)N(C/C=C/c2ccccc2)c2ccccc21)c1ccccn1 (stereo unspecified)	M18AAP inhibitor 32
CN1C(=O)Cc2cc(S(=O)(=O)Nc3ccc(Cl)cc3)ccc21	M18AAP inhibitor 29.2
COc1ccc2[nH]c(=O)c(CN(C3CCCCC3)C(c3nnnn3Cc3ccco3)C(C)C)cc2c1 (stereo unspecified)	PfGluPho inh 88
COc1cc(/C=C2/S/C(=N/S(=O)(=O)Cc3ccccc3)NC2=O)c([N+](=O)[O-])cc1OC	none
O=C1C=CC(=O)N1c1ccc(OC(F)F)cc1	PfGluPho inh 87 (no result: UBC13 polyUb, Apaf-1 inh)
COc1ncccc1-c1nnn(-c2ccccc2)n1	none
CCCc1ccc(/C=C2\C(=O)c3ccccc3C(O)=C2C(=O)OCC)cc1	none (no result: PfGluPho inh)
N#CC1=C2SCC(O)(c3ccccc3)N2C(=O)CC1c1cccs1 (stereo unspecified)	none (no result: UBC13 polyUb, Apaf-1 inh)
COc1ccc(Cl)cc1C(=O)Nc1nnn(C)n1	none
C#CCOCCOCCOCCNc1nc(N2CCN(C(=O)[C@H](Cc3ccc(O)cc3)n3cc([C@@H](N)C(C)CC)nn3)CC2)nc(N2CCN(C(=O)[C@H](Cc3cc4ccccc4[nH]3)n3cc([C@@H](N)Cc4ccc(O)cc4)nn3)CC2)n1 (stereo partly specified)	UBC13 polyUb 78, Apaf-1 inh 56 (no result: M18AAP inhibitor, PfGluPho inh)
O=C(O)CCC(=O)Nc1sc2c(c1C(=O)Nc1cccc3ccccc13)CCCCC2	M18AAP inhibitor 30
O=C(NN1C(=O)/C(=C/C=C/c2ccco2)SC1=S)c1ccncc1	EBNA-1 inhibitor 50.8, ZTA counter 74.2
O=S(=O)(c1ccc(NC(=S)NN=C(Cc2ccccc2)Cc2ccccc2)cc1)N1CCOCC1	M18AAP inhibitor 29
COc1ccc2ccccc2c1C1CC(=O)N2CN(C)CSC2=C1C#N (stereo unspecified)	Apaf-1 inh 71, PfGluPho inh 79
Cc1ccc2c(NC(=O)c3ccco3)cccc2n1	none

Compound activity from PubChem BioAssay.
